Bioassay records as filed in PubChem.
In the library only some 2.2% were active in any assay of this set; here they are far more common.
S100A4 inh HTS: S100A4-myosin IIA interaction inhibition; 360,000 tested, 0.14% active; S100A4/TAMRA-MyoIIA peptide fluorescence polarization; P26447; AID 652163; inhibition, % at 10.7 µM;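 active = mean inhibition of at least 70% across replicates, with every replicate also reaching that level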
Target sequence (P26447 whole entry, looked up): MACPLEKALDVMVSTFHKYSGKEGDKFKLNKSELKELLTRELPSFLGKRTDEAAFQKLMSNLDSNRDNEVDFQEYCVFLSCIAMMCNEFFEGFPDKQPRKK
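Assay system: human S100A4 monomer with TAMRA-labelled myosin IIA peptide / Buffer or medium: Calcium-containing HEPES buffer, pH 7.2 / Reagent: TAMRA-labelled myosin IIA heavy-chain peptide probe, 5 nM / Compound: one dose per compound / Timing: polarization read 5 min after assay mix addition, stable 5–60 min / Benchmarks: neutral control DMSO, positive control TFP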
F508del corr: correctors of CFTR F508del function in bronchial epithelial cells. CFBE cells, YFP halide quenching; stimulated with forskolin plus potentiator P3; % fluorescence drop versus neutral controls. activity (quench increase), % at 7.58 µM. 350,000 tested, 0.36% active. AID 720511;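 active = mean added fluorescence quench of at least 8% versus neutral control, with both replicates also reaching 8%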;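 note: cells transiently co-express mutant CFTR-F508del with the halide-sensitive YFP; corrector assay measuring rescue of mutant channel to the surface after 24 h compound exposure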
dFosB act: enhances mouse delta FosB homodimer DNA binding. P13346. purified delta FosB, TAMRA-CDK5 oligo fluorescence polarization; percent of positive-control signal above neutral wells. activation, % at 25 µM. 340,000 tested, 0.99% active. AID 493131;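 active = mean activation above about 17%, with every replicate also reaching it, limit read from the data, passing the limit was not always enough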
Target sequence (P13346 whole entry, looked up): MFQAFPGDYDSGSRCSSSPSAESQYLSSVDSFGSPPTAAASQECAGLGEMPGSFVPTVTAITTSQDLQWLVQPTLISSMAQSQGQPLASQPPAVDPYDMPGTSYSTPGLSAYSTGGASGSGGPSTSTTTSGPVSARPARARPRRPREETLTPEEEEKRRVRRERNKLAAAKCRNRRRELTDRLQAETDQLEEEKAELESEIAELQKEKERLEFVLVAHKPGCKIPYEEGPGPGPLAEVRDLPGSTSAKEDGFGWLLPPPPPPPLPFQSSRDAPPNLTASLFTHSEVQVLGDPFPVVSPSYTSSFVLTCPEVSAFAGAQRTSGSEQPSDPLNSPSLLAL
FGF22 binding: binders of recombinant human FGF22 by thermal shift; 340,000 tested, 1.5% active; SYPRO orange fluorescence; percent of sucrose octasulfate shift, DMSO zero; AID 651658; activity (Tm shift, normalised), % at 9.99 µM;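 active = mean Tm shift, scaled 0 neutral to 100 positive control, at about 1.3% or above, every replicate too, limit read from the data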
The depositor's hits bear a star; nt = not tested or not shown.

SMILES	S100A4 inh HTS	F508del corr	dFosB act	FGF22 binding
CNC(=O)c1ccc(-c2ccc(F)cc2)s1	nt	nt	-3	nt
Cc1cc(CNC(=O)c2cc(COc3c(F)cccc3F)on2)nn1C	2	1	-18	44*
COc1ccc(CNC(=O)c2cc3c(c(-c4cccc(-c5ccc(C#N)cc5)c4)n2)[C@@H](CCO)N([S@](=O)C(C)(C)C)C3)cc1	-15	12*	nt	0
CCCNC(=O)C[C@@H]1CC[C@H]2[C@@H](COc3ccc(NC(=O)c4ccc5c(c4)OCO5)cc3C(=O)N2C)O1	-5	1	nt	0
CO[C@@H]1CN(C)C(=O)c2cc(NC(=O)C3CCC3)ccc2OC[C@@H](C)N(Cc2nccs2)C[C@H]1C	-12	2	nt	0
COc1ccc(C(=O)NNC(=S)NC(=O)/C=C/c2cccs2)cc1	-2	0	-1	43*
O=C(NCC(c1cccs1)N1CCOCC1)c1ccc(OCc2ccccc2)cc1 (configuration not stated)	-5	9.1*	-10	0
CC(=O)Oc1ccc(C(=O)Nc2ccccc2C(=O)N2CCCC2)cc1	-2	5	-1	0
O=C(CSc1nc2c(c(=O)n1-c1ccccc1)SCC2)N1CCOCC1	5	-5	3	0
COc1ccc(-c2ccc([C@@H]3[C@@H](C#N)N(C(=O)NC4CCCC4)[C@H]3CO)cc2)cc1	0	0	nt	0
CCCCCCN1C[C@H](O)[C@@H](n2cc(C3CC3)nn2)C[C@@H]1c1ccc(C)cc1	-3	1	nt	44*
O=C1NC(Cc2c[nH]c3ccccc23)C(=O)N1Cc1cccc2ccccc12 (configuration not stated)	3	3	-8	43*
CO[C@H]1CN(C)C(=O)c2cc(NC(C)=O)ccc2OC[C@H](C)N(Cc2ccccc2F)C[C@@H]1C	10	-2	nt	0
Cc1cc(Cl)ccc1OC(C)C(=O)Nc1ccc(C(=O)Nc2ccccc2C(=O)O)cc1 (configuration not stated)	1	0	-17	1.4*
C[C@H](CO)N1C[C@H](C)[C@@H](CN(C)S(=O)(=O)c2ccccc2)Oc2ccc(NC(=O)Nc3ccc(F)cc3)cc2C1=O	25	-1	nt	0
COc1cc(/C=C(\CC(=O)O)c2nc3ccccc3s2)ccc1OCC(=O)Nc1ccccc1F	-7	18*	-10	0
c1ccc(-n2cc(CN3CCCC3)c(-c3ccc4c(c3)OCO4)n2)cc1	-2	-1	2	43*
CCCCN(CCCC)Cc1ccc(C(=O)NN)o1	4	-3	4	44*
CCCNC(=O)N1C[C@H](C)[C@H](OC)CN(C)C(=O)c2ccc(NC(=O)C3CCC3)cc2OC[C@@H]1C	7	-2	nt	0
COc1cccc(-c2ccc([C@H]3[C@H](CO)N4CCCCN(CC5CC5)C[C@@H]34)cc2)c1	127*	3	nt	-1
CCOc1ccc(S(=O)(=O)NCCC(=O)OCC(=O)NC(=O)c2cccn2C)cc1	-2	0	-8	44*
COc1ccc(S(=O)(=O)Nc2ccc3c(c2)C(=O)N([C@@H](C)CO)C[C@H](C)[C@@H](CN(C)Cc2ccc4c(c2)OCO4)O3)cc1	-1	4	nt	0
CCOc1cc(C=O)ccc1OCc1cc(=O)n2cc(C)ccc2n1	-1	2	0	0
CC(=O)c1ccccc1NC(=O)COC(=O)c1ccccc1NC(=O)c1ccccc1	45	nt	-23	16*
CS(=O)(=O)N1[C@@H](C#N)[C@H](c2ccc(C#Cc3cccc(F)c3)cc2)[C@@H]1CO	10	3	nt	0
SMILES	S100A4 inh HTS	F508del corr	dFosB act	FGF22 binding
CCOc1ccccc1N1CCN(C(=O)c2cc3ccccc3cc2OC)CC1	-7	17*	-9	0
O=C(c1cnccn1)N1CC[C@@H]2[C@H]1c1cc(-c3ccccc3)ccc1N[C@@H]2CO	-1	7	nt	0
CCN(Cc1ccncc1)C(=O)CCc1nnc(CCc2ccc(OC)cc2)o1	-5	1	-5	44*
Cc1csc(=O)n1CC(=O)OCc1nnc(-c2ccccc2)o1	3	-2	-5	0
COc1ccc(S(=O)(=O)Nc2ccc3c(c2)C(=O)N([C@@H](C)CO)C[C@H](C)[C@@H](CN(C)CC2CC2)O3)cc1	5	1	nt	0
CCOC(=O)c1c(NC(=O)C2c3ccccc3Oc3ccccc32)sc(C(C)=O)c1C	-4	11*	0	0
COc1ccc(-c2sc3ccccc3c2-c2ccc(OCCN(C)C)cc2)cc1	1	-1	25*	-1
Cc1cc(-c2nnc(SCC(=O)c3ccc(Cl)cc3)o2)no1	5	1	4	44*
COc1cccc(CNC(=O)C2CCN(S(=O)(=O)c3ccc(-n4cnnn4)cc3)CC2)c1	-7	0	-11	43*
COc1ccc(CN2CCN(CCc3ccccc3)C(CCO)C2)cc1Cn1cncn1 (configuration not stated)	-2	1	5	44*
O=C(Nc1ccccc1)N[C@H]1CC[C@H](CCn2cc(-c3ccccc3F)nn2)O[C@H]1CO	-1	-2	nt	nt
Cc1ccc(SC2CC(=O)N(c3ccc4c(c3)OCCO4)C2=O)cc1 (configuration not stated)	0	1	-15	43*
Cc1ccc(S(=O)(=O)Nc2ccccc2F)cc1C(=O)OC(C)C(=O)N1CCOCC1 (configuration not stated)	75*	1	-3	0
CCCNC(=O)Nc1ccc2c(c1)OC[C@@H](C)N(C(=O)C1CC1)C[C@@H](C)[C@@H](OC)CN(C)C2=O	14	-1	nt	0
O=C(NC(=S)Nc1cccc(NC(=S)NC(=O)c2ccco2)n1)c1ccco1	6	1	23*	0
C[C@@H]1CN([C@H](C)CO)C(=O)c2cc(NC(=O)Cc3cn(C)c4ccccc34)ccc2O[C@@H]1CN(C)Cc1ccc(Cl)c(Cl)c1	-5	8.1*	nt	0
Nc1nc(SCCO)[nH]c(=O)c1NC(=O)c1ccccc1F	25	-2	-3	44*
CCOC(=O)C(Cc1nc(OCc2ccccc2)cc(OCc2ccccc2)n1)=NO	17	1	-15	0
CO/N=C\CC(=O)Nc1ccc(Cl)cc1Cl	7	11*	3	43*
O=C(NC(Cc1ccccc1)C(=O)N1CCCCCC1)c1ccccc1 (configuration not stated)	2	1	-7	0
CC1=Nc2cc(C(=O)NCCCOC(C)C)ccc2Sc2ccccc21	-1	5	-9	43*
O=C(C[C@@H]1CC[C@@H](NC(=O)Cc2cccnc2)[C@H](CO)O1)Nc1ccc(-c2ccccc2)cc1	127*	0	nt	0
Cc1ccc(NS(=O)(=O)c2cc(C(=O)N(C)C)ccc2C)cc1C	-7	1	-11	43*
C[C@@H]1CN([C@@H](C)CO)C(=O)c2cc(NC(=O)Nc3cccc4ccccc34)ccc2O[C@H]1CN(C)S(=O)(=O)c1ccc(Cl)cc1	6	-2	nt	0
